Data from ChEMBL document CHEMBL3421591, “Improved Synthesis of Biotinol-5'-AMP: Implications for Antibacterial Discovery” (ACS Med Chem Lett, 2015).
Values after ≈ are worked out from the molar mass of the structure shown. Active and inactive are the calls of the source. The rule behind the calls is not given here.

Columns and labels:
Escherichia coli = assay: Antimicrobial activity against Escherichia coli ATCC 25922 after 16 to 20 hrs by two-fold microdilution broth method; assay type: functional
[1] = Cytotoxicity against human HepG2 cells after 24 to 48 hrs by WST-1 assay; assay type: cell-based
[2] = Inhibition of Acinetobacter calcoaceticus recombinant BPL using 3H-biotin as substrate after 10 mins by liquid scintillation counting analysis; conditions: read-out: Ki(app)
Method in brief: (§1)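 In vitro biotinylation assay measuring radiolabeled biotin incorporation onto an acceptor protein by each recombinant BPL, run at varying inhibitor concentrations. Apparent Ki was fitted with the Morrison tight-binding equation, accounting for the BPL concentration in the assay. It was then extrapolated using each enzyme's apparent K_M for biotin, assuming inhibition competitive with biotin.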

Staphylococcus aureus [3] = assay: Antimicrobial activity against methicillin-sensitive Staphylococcus aureus after 16 to 20 hrs by two-fold microdilution broth method; assay type: functional
Enterococcus faecium = assay: Antimicrobial activity against Enterococcus faecium after 16 to 20 hrs by two-fold microdilution broth method; assay type: functional
Staphylococcus aureus [4] = assay: Antimicrobial activity against methicillin-resistant Staphylococcus aureus after 16 to 20 hrs by two-fold microdilution broth method; assay type: functional
[5] = tested on: Mycobacterium tuberculosis; assay: Antimicrobial activity against Mycobacterium tuberculosis H37Rv after 16 to 20 hrs by two-fold microdilution broth method; assay type: functional
[6] = Inhibition of Staphylococcus aureus recombinant BPL using 3H-biotin as substrate after 10 mins by liquid scintillation counting analysis; conditions: read-out: Ki(app); method in brief: as §1
Enterococcus faecalis = assay: Antimicrobial activity against Enterococcus faecalis after 16 to 20 hrs by two-fold microdilution broth method; assay type: functional
Staphylococcus aureus [7] = assay: Competitive inhibition of Staphylococcus aureus recombinant BPL using 3H-biotin as substrate by Lineweaver-Burk plot analysis
Method in brief: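 S. aureus BPL biotinylation with ³H-biotin: enzyme velocity measured across varying biotin concentrations at inhibitor 0, 20, 100 and 200 nM. Double-reciprocal Lineweaver–Burk plots of 1/velocity vs 1/biotin were used to define the inhibition mode, with K_M and V_max compared across inhibitor levels. Points are mean ± SEM of three replicates.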

[8] = tested on: Mycobacterium tuberculosis; assay: Antimicrobial activity against Mycobacterium tuberculosis 3688023 after 16 to 20 hrs by two-fold microdilution broth method; assay type: functional
Staphylococcus = assay: Antimicrobial activity against coagulase-negative Staphylococcus after 16 to 20 hrs by two-fold microdilution broth method; assay type: functional
[9] = Inhibition of Mycobacterium tuberculosis recombinant BPL using 3H-biotin as substrate after 10 mins by liquid scintillation counting analysis; conditions: read-out: Ki(app)
Method in brief: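 Recombinant BPL activity was measured as radiolabelled biotin incorporated onto an acceptor protein, across a range of inhibitor concentrations. Apparent Ki came from the Morrison tight-binding equation, because Ki values lay within 10-fold of the BPL concentration used. Binding was treated as competitive with biotin, so values were extrapolated using the apparent KM for biotin.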

[10] = Inhibition of Klebsiella pneumonia recombinant BPL using 3H-biotin as substrate after 10 mins by liquid scintillation counting analysis; set-up: species or system Klebsiella pneumoniae; conditions: read-out: Ki(app); method in brief: as §1
[11] = tested on: Mycobacterium tuberculosis; assay: Antimicrobial activity against Mycobacterium tuberculosis 37892293 after 16 to 20 hrs by two-fold microdilution broth method; assay type: functional

Row | SMILES | MIC (Escherichia coli) [µg/mL] | CC50 [1] [µg/mL] | Ki [2] [nM] | MIC (Staphylococcus aureus [3]) [µg/mL] | MIC (Enterococcus faecium) [µg/mL] | MIC (Staphylococcus aureus [4]) [µg/mL] | MIC [5] [µg/mL] | Ki [6] [nM] | MIC (Enterococcus faecalis) [µg/mL] | inhibition (Staphylococcus aureus [7]) | MIC [8] [µg/mL] | MIC (Staphylococcus) [µg/mL] | Ki [9] [nM] | Ki [10] [nM] | MIC [11] [µg/mL]
1 | Nc1ncnc2c1ncn2[C@@H]1O[C@H](COP(=O)(O)OCCCCC[C@@H]2SC[C@@H]3NC(=O)N[C@@H]32)[C@@H](O)[C@H]1O | > 128 | > 200 | 461 | 2 (≈ 3.57 µM) | > 128 | 2 (≈ 3.57 µM) | 2.5 (≈ 4.47 µM) | 18 | > 128 | Active | 0.5 (≈ 0.894 µM) | 1 (≈ 1.79 µM) | 52 | 482 | 2.5 (≈ 4.47 µM)
2 | Nc1ncnc2c1ncn2[C@@H]1O[C@H](CNS(=O)(=O)NC(=O)CCCC[C@@H]2SC[C@@H]3NC(=O)N[C@@H]32)[C@@H](O)[C@H]1O |  |  |  |  |  |  | 0.1 (≈ 0.175 µM) |  |  |  | 0.1 (≈ 0.175 µM) |  |  |  | 0.1 (≈ 0.175 µM)
